Measured values as given in ChEMBL document CHEMBL4152223 (Eur J Med Chem, 2018).
Converted amounts (≈) assume the structure as drawn. The source made the active and inactive calls. No cut-off for these calls is given here.

Assays:
Mycobacterium avium [1] = experiment: Antimycobacterial activity against INH/RIF/OFX resistant Mycobacterium avium 330/88 after 21 days; type: functional; details: 330/88, 504 h
[2] = Selectivity index, ratio of IC50 for human HepG2 cells to MIC for Mycobacterium tuberculosis H37Rv after 14 days; type: toxicity; details: read-out: Selectivity Index
Outline: (§1)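 SI is calculated as HepG2 IC50 divided by MIC. HepG2 cells (passage 2-4) were grown in EMEM with 10% FBS, L-glutamine and non-essential amino acids. Compounds in DMSO were tested in triplicate at eight concentrations, and viability was read by MTS tetrazolium reduction. IC50 is the concentration reducing viability to 50% of control. 10% DMSO served as the 0% viability control.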

[3] = target: T1, Enoyl-[acyl-carrier-protein] reductase [NADH] (Mycobacterium tuberculosis) (UniProt P9WGR1); experiment: Inhibition of Mycobacterium tuberculosis H37Rv InhA assessed as reduction of trehalose dimycolate synthesis at 4 to 8 uM preincubated for 24 hrs followed by [14C]acetate addition and measured after 24 hrs by TLC analysis
T1 sequence (whole entry): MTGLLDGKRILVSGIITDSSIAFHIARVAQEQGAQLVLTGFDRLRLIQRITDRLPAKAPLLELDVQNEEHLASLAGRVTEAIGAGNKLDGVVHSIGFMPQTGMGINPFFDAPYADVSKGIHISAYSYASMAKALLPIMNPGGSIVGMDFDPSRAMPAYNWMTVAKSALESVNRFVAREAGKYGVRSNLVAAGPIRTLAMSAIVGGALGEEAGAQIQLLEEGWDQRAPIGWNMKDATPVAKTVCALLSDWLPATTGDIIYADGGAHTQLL

[4] = target: T1, Enoyl-[acyl-carrier-protein] reductase [NADH] (Mycobacterium tuberculosis); experiment: Inhibition of Mycobacterium tuberculosis H37Rv InhA assessed as reduction of methyl esters of fatty acid synthesis at 4 to 8 uM preincubated for 24 hrs followed by [14C]acetate addition and measured after 24 hrs by TLC analysis
[5] = tested on: Mycobacterium tuberculosis; experiment: Antimycobacterial activity against Mycobacterium tuberculosis H37Rv after 14 days; type: functional; details: 336 h
[6] = tested on: Mycobacterium tuberculosis; experiment: Antimycobacterial activity against Mycobacterium tuberculosis H37Rv after 25 days by drop dilution method; type: functional, organism-based
Mycobacterium kansasii [7] = experiment: Antimycobacterial activity against Mycobacterium kansasii 235/80 after 14 days; type: functional; details: 235/80, 336 h
[8] = target: T1, Enoyl-[acyl-carrier-protein] reductase [NADH] (Mycobacterium tuberculosis); experiment: Inhibition of Mycobacterium tuberculosis H37Rv InhA assessed as reduction of phosphatidylethanolamine synthesis at 4 to 8 uM preincubated for 24 hrs followed by [14C]acetate addition and measured after 24 hrs by TLC analysis
Mycobacterium kansasii [9] = experiment: Antimycobacterial activity against Mycobacterium kansasii 6509/96 after 7 days; type: functional; details: 6509/96, 168 h
Mycobacterium kansasii [10] = experiment: Antimycobacterial activity against Mycobacterium kansasii 235/80 after 7 days; type: functional; details: 235/80, 168 h
Mycobacterium kansasii [11] = experiment: Antimycobacterial activity against Mycobacterium kansasii 6509/96 after 14 days; type: functional; details: 6509/96, 336 h
[12] = target: T1, Enoyl-[acyl-carrier-protein] reductase [NADH] (Mycobacterium tuberculosis); experiment: Inhibition of Mycobacterium tuberculosis H37Rv InhA assessed as reduction of trehalose monomycolate synthesis at 4 to 8 uM preincubated for 24 hrs followed by [14C]acetate addition and measured after 24 hrs by TLC analysis
[13] = target: T1, Enoyl-[acyl-carrier-protein] reductase [NADH] (Mycobacterium tuberculosis); experiment: Inhibition of Mycobacterium tuberculosis H37Rv InhA assessed as reduction of alpha mycolic acid synthesis at 4 to 8 uM preincubated for 24 hrs followed by [14C]acetate addition and measured after 24 hrs by TLC analysis
Mycobacterium kansasii [14] = experiment: Antimycobacterial activity against Mycobacterium kansasii 6509/96 after 21 days; type: functional; details: 6509/96, 504 h
[15] = tested on: Mycobacterium tuberculosis; experiment: Antimycobacterial activity against Mycobacterium tuberculosis H37Rv over producing InhA after 25 days by drop dilution method; type: functional, organism-based
[16] = tested on: Mycobacterium tuberculosis; experiment: Antimycobacterial activity against Mycobacterium tuberculosis H37Rv after 21 days; type: functional; details: 504 h
[17] = target: T1, Enoyl-[acyl-carrier-protein] reductase [NADH] (Mycobacterium tuberculosis); experiment: Inhibition of Mycobacterium tuberculosis H37Rv InhA assessed as reduction of cardiolipin synthesis at 4 to 8 uM preincubated for 24 hrs followed by [14C]acetate addition and measured after 24 hrs by TLC analysis
Mycobacterium avium [18] = experiment: Antimycobacterial activity against INH/RIF/OFX resistant Mycobacterium avium 330/88 after 14 days; type: functional; details: 330/88, 336 h
HepG2 = experiment: Cytotoxicity against human HepG2 cells assessed as reduction in cell viability by MTS assay; type: cell-based
Outline: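 HepG2 human hepatocellular carcinoma cells (passage 2-4) were cultured in Eagle's MEM with 10% FBS, 1% L-glutamine and non-essential amino acids. Compounds were dissolved in DMSO and tested in triplicate at eight concentrations. Viability was read by colorimetric MTS tetrazolium reduction. Controls were 100% viability and 0% viability (10% DMSO). IC50 is the concentration reducing viability to 50% of control.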

Mycobacterium kansasii [19] = experiment: Antimycobacterial activity against Mycobacterium kansasii 235/80 after 21 days; type: functional; details: 235/80, 504 h
[20] = target: T1, Enoyl-[acyl-carrier-protein] reductase [NADH] (Mycobacterium tuberculosis); experiment: Inhibition of Mycobacterium tuberculosis H37Rv InhA assessed as reduction of methoxy and keto mycolic acid synthesis at 4 to 8 uM preincubated for 24 hrs followed by [14C]acetate addition and measured after 24 hrs by TLC analysis
[21] = target: T1, Enoyl-[acyl-carrier-protein] reductase [NADH] (Mycobacterium tuberculosis); experiment: Inhibition of Mycobacterium tuberculosis H37Rv InhA assessed as reduction of trehalose monomycolate synthesis at 36.5 uM preincubated for 1 hr followed by [14C]glucose addition and measured after 24 hrs by TLC analysis
[22] = target: T1, Enoyl-[acyl-carrier-protein] reductase [NADH] (Mycobacterium tuberculosis); experiment: Inhibition of Mycobacterium tuberculosis H37Rv InhA assessed as reduction of trehalose dimycolate synthesis at 36.5 uM preincubated for 1 hr followed by [14C]glucose addition and measured after 24 hrs by TLC analysis
[23] = Selectivity index, ratio of IC50 for human HepG2 cells to MIC for Mycobacterium kansasii 6509/96; type: toxicity; details: read-out: Selectivity Index; outline: as §1
[24] = Selectivity index, ratio of IC50 for human HepG2 cells to MIC for Mycobacterium kansasii 235/80; type: toxicity; details: read-out: Selectivity Index; outline: as §1

With `CCCCCCCCCCCCNc1nnc(-c2ccncc2)o1` the MIC (Mycobacterium avium [1]) was 16 µM (≈ 5.29 µg/mL), the selectivity ratio at 336 h [2] was > 6.25 and the inhibition [3] was “inactive”. The inhibition [4] was “inactive”, the MIC [5] was 4 µM (≈ 1.32 µg/mL) and the Activity [6] was “Active”. The MIC (Mycobacterium kansasii [7]) was 125 µM (≈ 41.3 µg/mL), the inhibition [8] was “inactive” and the MIC (Mycobacterium kansasii [9]) was 125 µM (≈ 41.3 µg/mL). The MIC (Mycobacterium kansasii [10]) was 125 µM (≈ 41.3 µg/mL), the MIC (Mycobacterium kansasii [11]) was 125 µM (≈ 41.3 µg/mL) and the inhibition [12] was “inactive”. For the same molecule, the inhibition [13] was “inactive”, the MIC (Mycobacterium kansasii [14]) was 125 µM (≈ 41.3 µg/mL) and the Activity [15] was “Active”. For the same molecule, the MIC [16] was 8 µM (≈ 2.64 µg/mL), the inhibition [17] was “inactive” and the MIC (Mycobacterium avium [18]) was 8 µM (≈ 2.64 µg/mL). The IC50 (HepG2) was > 0.05 mM, the MIC (Mycobacterium kansasii [19]) was 125 µM (≈ 41.3 µg/mL) and the inhibition [20] was “inactive”.

With `NNC(=O)c1ccncc1` [ISONIAZID] the MIC (Mycobacterium avium [1]) was > 250 µM, the selectivity ratio at 336 h [2] was > 5000 and the MIC [5] was 0.5 µM (≈ 0.0686 µg/mL). For the same molecule, the inhibition [21] was “Active”, the MIC (Mycobacterium kansasii [7]) was > 250 µM and the MIC (Mycobacterium kansasii [9]) was 8 µM (≈ 1.1 µg/mL). For the same molecule, the inhibition [22] was “Active”, the MIC (Mycobacterium kansasii [10]) was > 250 µM and the selectivity ratio [23] was > 625. For the same molecule, the MIC (Mycobacterium kansasii [11]) was 8 µM (≈ 1.1 µg/mL), the selectivity ratio [24] was > 625 and the MIC (Mycobacterium kansasii [14]) was 8 µM (≈ 1.1 µg/mL). For the same molecule, the MIC [16] was 1 µM (≈ 0.137 µg/mL), the MIC (Mycobacterium avium [18]) was > 250 µM and the IC50 (HepG2) was > 5 mM. The MIC (Mycobacterium kansasii [19]) was > 250 µM.

With `CCNC(=O)NNC(=O)c1ccncc1` the MIC (Mycobacterium avium [1]) was > 1000 µM, the selectivity ratio at 336 h [2] was > 2000 and the MIC [5] was 1 µM (≈ 0.208 µg/mL). The MIC (Mycobacterium kansasii [7]) was 62.5 µM (≈ 13 µg/mL), the MIC (Mycobacterium kansasii [9]) was 32 µM (≈ 6.66 µg/mL) and the MIC (Mycobacterium kansasii [10]) was 32 µM (≈ 6.66 µg/mL). The selectivity ratio [23] was > 64, the MIC (Mycobacterium kansasii [11]) was 62.5 µM (≈ 13 µg/mL) and the selectivity ratio [24] was > 64. For the same molecule, the MIC (Mycobacterium kansasii [14]) was 62.5 µM (≈ 13 µg/mL), the MIC [16] was 2 µM (≈ 0.416 µg/mL) and the MIC (Mycobacterium avium [18]) was 1000 µM (≈ 208 µg/mL). For the same molecule, the IC50 (HepG2) was > 4 mM and the MIC (Mycobacterium kansasii [19]) was 62.5 µM (≈ 13 µg/mL).
